Source: ChEMBL document CHEMBL1156009, “Eleven amino acid glucagon-like peptide-1 receptor agonists with antidiabetic activity” (J Med Chem, 2009)
The source made the active and inactive calls. No cut-off for these calls is given here. Square brackets hold non-standard residues; d marks the D form. Peptide text beside a SMILES is read from it. Bip(2'-Et-4'-OMe) = CCc1cc(OC)ccc1-c1ccc(C[C@H](N)C(=O)O)cc1; Bip(2'-Me) = Cc1ccccc1-c1ccc(C[C@H](N)C(=O)O)cc1; αMePhe(2,6-F2) = C[C@](N)(Cc1c(F)cccc1F)C(=O)O; αMePhe(2-F) = C[C@](N)(Cc1ccccc1F)C(=O)O; Aib = CC(C)(N)C(=O)O

Key:
Mus musculus [1] = test: Antidiabetic activity in insulin-resistant ob/ob mouse assessed as increase in plasma insulin level at 300 nmol/kg, sc administered 30 mins before glucose infusion measured after 30 mins of glucose challenge by intraperitoneal glucose tolerance test; format: functional, organism-based
In short: (§1)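 Male ob/ob mice, 19 weeks old, 6 per group, randomized on fed glucose and body weight. After an 18 h fast, single sc dose in 1:1 propylene glycol/20 mM sodium phosphate pH 7.4 (0.1 mL/100 g) at -30 min. 2 g/kg glucose (50%) given ip at time 0. Tail bleeds at 0, 30, 60, 120 and 180 min into K-EDTA. Glucose measured on analyzer, insulin by ultrasensitive mouse ELISA. ANOVA with Dunnett's test versus vehicle.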

[2] = Cmax in insulin-resistant ob/ob mouse at 300 nmol/kg, sc up to 24 hrs by LC-MS/MS analysis; format: ADME, organism-based; parameters: dose 300 nmol/kg, route subcutaneous; details: in vivo
In short: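 ob/ob mice dosed sc at 300 nmol/kg in 1:1 propylene glycol/20 mM sodium phosphate pH 7.4. Plasma sampled at 1, 2, 4, 6, 8 and 24 h and quantified by LC-MS/MS.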

[3] = target: Glucagon-like peptide 1 receptor (Homo sapiens, UniProt P43220); test: Agonist activity at human GLP1R expressed in CHO cells assessed as stimulation of intracellular [3H]cAMP accumulation after 30 mins by scintillation proximity assay; format: functional, cell-based
In short: (§2)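 CHO cells stably expressing human or mouse GLP-1R, grown in F-12 with 10% FBS plus Geneticin (0.4 mg/mL human, 1 mg/mL mouse), plated 2×10^4/well overnight. Half-log dilutions made in DMSO, then in DPBS with 0.1 mM IBMX and 0.05% BSA (final 1% DMSO). Cells exposed 30 min. cAMP read by SPA and converted to pmol via standard curve. Duplicates, at least three separate runs.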

Mus musculus [4] = test: Antidiabetic activity in insulin-resistant ob/ob mouse assessed as increase in plasma insulin level at 300 nmol/kg, sc administered 30 mins before glucose infusion measured after 60 mins of glucose challenge by intraperitoneal glucose tolerance test; format: functional, organism-based; in short: as §1
Canis familiaris = test: Tmin in Beagle dog at 67 ug/kg, sc by LC-MS/MS analysis; format: ADME, organism-based, Canis lupus familiaris; details: in vivo, 0.067 mg/kg
Mus musculus [5] = test: Antidiabetic activity in insulin-resistant ob/ob mouse assessed as reduction in plasma glucose level at 300 nmol/kg, sc administered 30 mins before glucose infusion measured after 30 to 180 mins of glucose challenge by intraperitoneal glucose tolerance test; format: functional, organism-based; in short: as §1
[6] = target: T1, Glucagon-like peptide 1 receptor (Mus musculus, UniProt O35659); test: Agonist activity at mouse GLP1R expressed in CHO cells assessed as stimulation of intracellular [3H]cAMP accumulation by scintillation proximity assay; format: functional, cell-based; in short: as §2
T1 sequence (O35659 whole entry): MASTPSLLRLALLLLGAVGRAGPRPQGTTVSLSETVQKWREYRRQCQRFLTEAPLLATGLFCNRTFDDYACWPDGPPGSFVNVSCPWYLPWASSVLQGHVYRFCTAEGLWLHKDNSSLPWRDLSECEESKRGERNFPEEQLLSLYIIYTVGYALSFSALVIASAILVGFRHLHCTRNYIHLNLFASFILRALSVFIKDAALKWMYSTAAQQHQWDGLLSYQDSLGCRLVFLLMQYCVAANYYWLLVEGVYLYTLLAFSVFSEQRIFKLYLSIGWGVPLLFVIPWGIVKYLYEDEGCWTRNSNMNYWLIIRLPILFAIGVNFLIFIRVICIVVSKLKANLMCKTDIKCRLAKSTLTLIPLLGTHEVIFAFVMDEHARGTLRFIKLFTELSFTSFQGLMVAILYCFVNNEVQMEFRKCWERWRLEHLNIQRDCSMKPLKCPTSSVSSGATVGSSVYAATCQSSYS

[7] = Mean residence time in Beagle dog at 67 ug/kg, sc by LC-MS/MS analysis; format: ADME, organism-based, Canis lupus familiaris; details: in vivo, 0.067 mg/kg
[8] = Half life in patient with type 2 diabetes at 2.5 to 25 nmol, iv administered as bolus dose; format: ADME, organism-based; details: human, in vivo
Mus musculus [9] = test: Antidiabetic activity in insulin-resistant ob/ob mouse assessed as reduction in plasma glucose level at 30 nmol/kg, sc administered 30 mins before glucose infusion measured after 30 to 180 mins of glucose challenge by intraperitoneal glucose tolerance test; format: functional, organism-based; in short: as §1
Mus musculus [10] = test: Antidiabetic activity in insulin-resistant ob/ob mouse assessed as increase in plasma insulin level at 30 nmol/kg, sc administered 30 mins before glucose infusion measured after 30 to 180 mins of glucose challenge by intraperitoneal glucose tolerance test; format: functional, organism-based; in short: as §1
[11] = Agonist activity at VIP receptor; format: functional
[12] = Agonist activity at PACAP receptor; format: functional
[13] = target: T2, Gastric inhibitory polypeptide receptor (Homo sapiens, UniProt P48546); test: Agonist activity at GIPR; format: functional
T2 sequence (P48546 whole entry): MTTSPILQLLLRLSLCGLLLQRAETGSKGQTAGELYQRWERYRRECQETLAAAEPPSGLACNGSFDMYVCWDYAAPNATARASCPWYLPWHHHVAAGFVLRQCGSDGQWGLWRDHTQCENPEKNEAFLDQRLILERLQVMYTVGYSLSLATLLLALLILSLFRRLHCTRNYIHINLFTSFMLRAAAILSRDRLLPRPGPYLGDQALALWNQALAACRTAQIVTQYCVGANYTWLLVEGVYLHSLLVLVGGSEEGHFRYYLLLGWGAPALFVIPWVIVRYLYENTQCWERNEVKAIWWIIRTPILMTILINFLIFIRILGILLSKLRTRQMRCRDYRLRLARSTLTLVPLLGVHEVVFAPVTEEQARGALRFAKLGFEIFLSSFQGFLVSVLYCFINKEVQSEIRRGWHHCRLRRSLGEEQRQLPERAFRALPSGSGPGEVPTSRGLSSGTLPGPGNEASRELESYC

Glucagon receptor = Glucagon receptor (Homo sapiens, UniProt P47871); test: Agonist activity at glucagon receptor; format: functional
[14] = target: T3, Parathyroid hormone/parathyroid hormone-related peptide receptor (Homo sapiens, UniProt Q03431); test: Agonist activity at PTHR; format: functional
T3 sequence (Q03431 whole entry): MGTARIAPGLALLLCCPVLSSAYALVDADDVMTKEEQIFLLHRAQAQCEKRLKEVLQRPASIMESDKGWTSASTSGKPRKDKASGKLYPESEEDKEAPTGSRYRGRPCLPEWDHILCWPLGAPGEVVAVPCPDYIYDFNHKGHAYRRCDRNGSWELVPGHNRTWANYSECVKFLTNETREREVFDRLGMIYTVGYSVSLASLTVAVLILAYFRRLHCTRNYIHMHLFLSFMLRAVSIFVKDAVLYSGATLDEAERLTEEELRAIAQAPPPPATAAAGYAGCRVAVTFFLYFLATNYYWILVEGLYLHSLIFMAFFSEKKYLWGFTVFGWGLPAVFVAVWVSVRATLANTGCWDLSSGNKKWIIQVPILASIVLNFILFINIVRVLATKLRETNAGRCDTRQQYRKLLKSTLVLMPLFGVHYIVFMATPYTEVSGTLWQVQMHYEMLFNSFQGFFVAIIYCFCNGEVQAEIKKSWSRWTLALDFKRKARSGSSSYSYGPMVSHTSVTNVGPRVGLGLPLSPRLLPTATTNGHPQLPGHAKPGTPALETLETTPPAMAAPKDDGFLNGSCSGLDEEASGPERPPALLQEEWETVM

Sequence of Glucagon-like peptide 1 receptor (Homo sapiens, UniProt P43220) (P43220 whole entry): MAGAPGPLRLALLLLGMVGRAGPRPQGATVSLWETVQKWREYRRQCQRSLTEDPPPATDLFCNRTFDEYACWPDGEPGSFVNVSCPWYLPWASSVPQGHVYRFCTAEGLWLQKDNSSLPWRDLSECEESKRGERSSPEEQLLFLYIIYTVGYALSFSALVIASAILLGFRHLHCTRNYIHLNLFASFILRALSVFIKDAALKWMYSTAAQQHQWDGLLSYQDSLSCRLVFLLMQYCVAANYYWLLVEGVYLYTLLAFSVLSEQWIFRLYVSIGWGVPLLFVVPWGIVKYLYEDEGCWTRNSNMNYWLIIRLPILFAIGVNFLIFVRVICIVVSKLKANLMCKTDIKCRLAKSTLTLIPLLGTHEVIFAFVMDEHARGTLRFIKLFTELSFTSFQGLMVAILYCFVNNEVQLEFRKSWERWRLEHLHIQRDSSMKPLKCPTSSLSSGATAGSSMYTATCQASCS
Sequence of Glucagon receptor (P47871 whole entry): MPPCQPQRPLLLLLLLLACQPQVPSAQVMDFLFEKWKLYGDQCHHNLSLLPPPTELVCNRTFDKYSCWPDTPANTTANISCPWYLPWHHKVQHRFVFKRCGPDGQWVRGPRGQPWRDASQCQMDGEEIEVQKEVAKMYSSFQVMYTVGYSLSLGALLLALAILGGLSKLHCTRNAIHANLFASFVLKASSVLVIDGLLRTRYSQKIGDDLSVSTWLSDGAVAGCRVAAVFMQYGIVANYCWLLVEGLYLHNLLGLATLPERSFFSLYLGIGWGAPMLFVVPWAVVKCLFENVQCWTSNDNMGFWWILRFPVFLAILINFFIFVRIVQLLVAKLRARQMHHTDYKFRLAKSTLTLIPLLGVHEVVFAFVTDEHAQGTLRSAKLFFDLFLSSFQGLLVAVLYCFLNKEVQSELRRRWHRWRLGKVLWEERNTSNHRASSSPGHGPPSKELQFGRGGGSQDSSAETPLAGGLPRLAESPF

| Cmax [2] | EC50 [3] | Tmin (Canis familiaris) | EC50 [6] | SMILES | Activity (Mus musculus [1]) | Activity (Mus musculus [4]) | Activity (Mus musculus [5]) | also measured |
| --- | --- | --- | --- | --- | --- | --- | --- | --- |
| > 2000 nM | 0.12 nM | 24 h | 0.0008 µM | CCc1cc(OC)ccc1-c1ccc(C[C@H](NC(=O)[C@H](CC(=O)O)NC(=O)[C@H](CO)NC(=O)[C@@H](NC(=O)[C@](C)(Cc2c(F)cccc2F)NC(=O)[C@@H](NC(=O)CNC(=O)[C@H](CCC(=O)O)NC(=O)C(C)(C)NC(=O)[C@@H](N)Cc2cnc[nH]2)[C@@H](C)O)[C@@H](C)O)C(=O)N[C@@H](Cc2ccc(-c3ccccc3C)cc2)C(N)=O)cc1 (H-H[Aib]EGT[αMePhe(2,6-F2)]TSD[Bip(2'-Et-4'-OMe)][Bip(2'-Me)]-NH2) | Active | Active | Active | MRT [7]: 20 h |
|  | 0.034 nM |  |  | CC[C@H](C)[C@H](NC(=O)[C@H](Cc1ccccc1)NC(=O)[C@H](CCC(=O)O)NC(=O)[C@H](CCCCN)NC(=O)[C@H](C)NC(=O)[C@H](C)NC(=O)[C@H](CCC(N)=O)NC(=O)CNC(=O)[C@H](CCC(=O)O)NC(=O)[C@H](CC(C)C)NC(=O)[C@@H](NC(=O)[C@H](CO)NC(=O)[C@H](CO)NC(=O)[C@@H](NC(=O)[C@H](CC(=O)O)NC(=O)[C@H](CO)NC(=O)[C@@H](NC(=O)[C@H](Cc1ccccc1)NC(=O)[C@@H](NC(=O)CNC(=O)[C@H](CCC(=O)O)NC(=O)[C@H](C)NC(=O)[C@@H](N)Cc1cnc[nH]1)[C@@H](C)O)[C@@H](C)O)C(C)C)[C@@H](C)O)C(=O)N[C@@H](C)C(=O)N[C@@H](Cc1c[nH]c2ccccc12)C(=O)N[C@@H](CC(C)C)C(=O)N[C@H](C(=O)N[C@@H](CCCCN)C(=O)NCC(=O)N[C@@H](CCCN=C(N)N)C(N)=O)C(C)C |  |  |  | half-life [8]: 2 min |
| > 2000 nM | 0.087 nM | 8 h | 0.0024 µM | CCc1cc(OC)ccc1-c1ccc(C[C@H](NC(=O)[C@H](CC(=O)O)NC(=O)[C@H](CO)NC(=O)[C@@H](NC(=O)[C@](C)(Cc2ccccc2F)NC(=O)[C@@H](NC(=O)CNC(=O)[C@H](CCC(=O)O)NC(=O)C(C)(C)NC(=O)[C@@H](N)Cc2cnc[nH]2)[C@@H](C)O)[C@@H](C)O)C(=O)N[C@@H](Cc2ccc(-c3ccccc3C)cc2)C(N)=O)cc1 (H-H[Aib]EGT[αMePhe(2-F)]TSD[Bip(2'-Et-4'-OMe)][Bip(2'-Me)]-NH2) | Active | Active | Active | Activity (Mus musculus [9]): Active; Activity (Mus musculus [10]): Active; EC50 [11]: > 10 µM; IC50 [11]: > 10 µM; EC50 [12]: > 10 µM; IC50 [12]: > 10 µM; EC50 [13]: > 10 µM; IC50 [13]: > 10 µM; EC50 (Glucagon receptor): > 10 µM; IC50 (Glucagon receptor): > 10 µM; EC50 [14]: > 10 µM; IC50 [14]: > 10 µM |
